The values below come from ChEMBL document CHEMBL4265933, “Rationally designed divalent caffeic amides inhibit amyloid-β fibrillization, induce fibril dissociation, and ameliorate cytotoxicity” (Eur J Med Chem, 2018).

Assay [1] addresses T1, Amyloid-beta precursor protein (Homo sapiens, UniProt P05067). Kind of assay: Inhibition of amyloid beta (1 to 42) (unknown origin) assessed as fibril formation at 10 uM incubated with agitation for 1 min every hr measured over 80 hrs by thioflavin-T assay relative to control. Set-up: scale not given: the % may be the effect or the level left.
The target in assay [2] is T1, Amyloid-beta precursor protein. Kind of assay: Inhibition of amyloid beta (1 to 42) fibrillization (unknown origin) incubated with agitation for 1 min every hr measured over 80 hrs by thioflavin-T assay.
For assay [3] the target is unchanged. In words: Inhibition of amyloid beta (1 to 42) fibrillization (unknown origin) at 12.5 to 25 uM incubated with agitation for 1 min every hr measured over 80 hrs by transmission electron microscopy. In a few lines:
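End-point Aβ(1–42) products after 80 h ThT incubation (50 µM peptide, 37 °C) with 12.5 or 25 µM compound were applied to Formvar carbon-coated copper grids for 5 min. Grids were water-washed and stained with 2% uranyl acetate. Imaging was by TEM at 120 kV.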

Assay [4] deals with SH-SY5Y. In words: Neuroprotective activity against amyloid beta (1 to 42 residues) induced cytotoxicity in human SH-SY5Y cells assessed as protection against amyloid beta (1 to 42 residues) induced decrease in cell viability at 0.01 uM after 24 hrs by LDH assay relative to control. It counts as functional. In a few lines: (§1)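 SH-SY5Y cells (DMEM/F12, 5% FBS, 37 °C, 5% CO2) were seeded at 10,000 cells/well for 24 h, then switched to serum-free medium. Cells received 10 µL end-point Aβ(1–42) ThT-assay product (peptide co-incubated with compound) for 24 h. Cleared medium was incubated with LDH substrate 30 min at room temperature, dark, and read at 490 nm. Cell-free background was subtracted; 2% Triton X-100 lysis set 100% cytotoxicity. Triplicate.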

Assay [5] deals with SH-SY5Y. Kind of assay: Neuroprotective activity against amyloid beta (1 to 42 residues) induced cytotoxicity in human SH-SY5Y cells assessed as protection against amyloid beta (1 to 42 residues) induced decrease in cell viability at 25 uM after 24 hrs by LDH assay relative to control. It counts as functional. In a few lines:
as §1

In assay [6] the test system is SH-SY5Y. In words: Neuroprotective activity against amyloid beta (1 to 42 residues) induced cytotoxicity in human SH-SY5Y cells assessed as protection against amyloid beta (1 to 42 residues) induced decrease in cell viability after 24 hrs by LDH assay. Format: functional, cell-based. An outline of the steps: as §1
In assay [7] the test system is Caenorhabditis elegans. Kind of assay: Protection against amyloid beta aggregation-induced paralysis in Caenorhabditis elegans CL4176 assessed as median survival time of worms at 40 uL pretreated with compound at 16 degC for 20 hrs followed by raising temperature to 25 degC (reference value: 42.2 hrs). It counts as functional.
Assay [8] has as its target T1, Amyloid-beta precursor protein. Kind of assay: Inhibition of amyloid beta (1 to 42) (unknown origin) assessed as fibril formation up to 100 uM incubated with agitation for 1 min every hr measured over 80 hrs by thioflavin-T assay. An outline of the steps: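 Synthetic Aβ(1–42) was dissolved in DMSO and diluted to 50 µM in 20 mM phosphate buffer, pH 7.4 (1.5% final DMSO), with 5 µM ThT. Compound was added at 0.01–100 µM and samples were held at 37 °C, agitated 1 min hourly. Fluorescence (ex 442, em 485 nm) was read over 80 h. Background-subtracted 80 h signal was normalized to Aβ alone and fit to Y=100/(1+10^(X−LogIC50)). Triplicate, SEM.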

Assay [9] shares this target. Kind of assay: Inhibition of amyloid beta (1 to 42) (unknown origin) assessed as fibril formation at 3.1 uM incubated with agitation for 1 min every hr measured over 80 hrs by thioflavin-T assay relative to control. Details: scale not given: the % may be the effect or the level left. In a few lines: (§2)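 Synthetic Aβ(1–42) taken up in DMSO, diluted to 50 μM in 20 mM PB pH 7.4 (final DMSO 1.5%) with 5 μM ThT, compound 0.01–100 μM. Incubated at 37 °C with 1 min agitation hourly for 80 h. ThT read at ex 442/em 485 nm. The 80 h signal, buffer-subtracted, normalized to Aβ alone. Independent triplicates, SEM; IC50 fitted to Y=100/(1+10^(X−LogIC50)).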

Assay [10] shares this target. Kind of assay: Inhibition of amyloid beta (1 to 42) (unknown origin) assessed as fibril formation at 25 uM incubated with agitation for 1 min every hr measured over 80 hrs by thioflavin-T assay relative to control. Set-up: scale not given: the % may be the effect or the level left. In a few lines:
as §2

Assay [11] has the same target. In words: Inhibition of amyloid beta (1 to 42) (unknown origin) assessed as fibril formation at 100 uM incubated with agitation for 1 min every hr measured over 80 hrs by thioflavin-T assay relative to control. Set-up: scale not given: the % may be the effect or the level left. In a few lines: as §2
The target is the same in assay [12]. In words: Disaggregation of amyloid beta (1 to 42 residues) (unknown origin) preformed fibrils incubated with agitation for 1 min every hr measured over 80 hrs by thioflavin-T assay. In a few lines:
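Preformed Aβ(1–42) fibrils (25 μM; peptide in DMSO diluted into 20 mM PB pH 7.4, shaken at least 4 days) mixed with compound at 0–100 μM and 5 μM ThT. Incubated at 37 °C with 1 min agitation hourly. Fluorescence read at ex 442/em 485 nm, buffer background subtracted. Final signal normalized to fibrils alone; triplicate; IC50 fitted to Y=100/(1+10^(X−LogIC50)).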

For assay [13] the target is unchanged. In words: Disaggregation of amyloid beta (1 to 42 residues) (unknown origin) preformed fibrils up to 100 uM measured immediately by Western blot analysis. An outline of the steps: (§3)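 Preformed Aβ(1–42) fibrils incubated with compound at 0, 25, 50 or 100 μM for 0 or 14 days. Samples (20 μL plus SDS sample buffer) run on native 13% Tris-tricine gel without SDS, transferred to nitrocellulose at 250 mA for 75 min at 4 °C, blocked in 5% milk, probed with 4G8 and 6E10 plus anti-mouse IgG, ECL detection.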
(In general: In western blotting, separated proteins are transferred to a membrane and probed.)

Assay [14] shares this target. Kind of assay: Disaggregation of amyloid beta (1 to 42 residues) (unknown origin) preformed fibrils up to 100 uM measured on day 14 by Western blot analysis. An outline of the steps: as §3
Assay [15] has the same target. Kind of assay: Disaggregation of amyloid beta (1 to 42 residues) (unknown origin) preformed fibrils at 100 uM measured immediately by transmission electron microscopy. In a few lines:
(§4)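 Aβ(1–42) made by Fmoc solid-phase synthesis and HPLC-purified. Fibrils preformed by dissolving 0.1 mg peptide in DMSO, diluting in 20 mM PB pH 7.4, and shaking for at least 4 days. Fibrils mixed with compound (100 μM), sampled at time 0 or after 14 days, placed on carbon-coated grids, stained with 2% uranyl acetate and imaged by TEM at 120 kV.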

Assay [16] has the same target. In words: Disaggregation of amyloid beta (1 to 42 residues) (unknown origin) preformed fibrils at 100 uM measured on day 14 by transmission electron microscopy. An outline of the steps: as §4
In assay [17] the test system is SH-SY5Y. In words: Neuroprotective activity against preformed amyloid beta (1 to 42 residues) fibril induced cytotoxicity in human SH-SY5Y cells assessed as protection against amyloid beta (1 to 42 residues) induced cell viability at 50 uM after 24 hrs by LDH assay (reference value: 17%). It counts as functional. In a few lines:
(§5)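 Preformed fibrils: 0.1 mg Aβ(1–42) in 6 µL DMSO was diluted into 880 µL 20 mM PB pH 7.4 and shaken ≥4 days. Fibrils were then held with 0, 25, 50 or 100 µM compound. SH-SY5Y cells in serum-free medium received 10 µL sample for 24 h. LDH release was read at 490 nm, background-subtracted, and normalized to 2% Triton X-100 lysis as 100%.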

Assay [18] concerns SH-SY5Y. Kind of assay: Neuroprotective activity against preformed amyloid beta (1 to 42 residues) fibril induced cytotoxicity in human SH-SY5Y cells assessed as protection against amyloid beta (1 to 42 residues) induced cell viability at 100 uM after 24 hrs by LDH assay (reference value: 17%). Format: functional. In a few lines: as §5
Assay [19] concerns SH-SY5Y. In words: Neuroprotective activity against preformed amyloid beta (1 to 42 residues) fibril induced cytotoxicity in human SH-SY5Y cells assessed as protection against amyloid beta (1 to 42 residues) induced decrease in cell viability at 25 uM after 24 hrs by LDH assay. Format: functional, cell-based. An outline of the steps:
as §5

The test system of assay [20] is Caenorhabditis elegans. In words: Protection against amyloid beta aggregation-induced paralysis in Caenorhabditis elegans CL4176 assessed as survival rate of worms at 40 uL pretreated with compound at 16 degC for 20 hrs followed by raising temperature to 25 degC and measured at 26 hrs relative to control. Format: functional. An outline of the steps:
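About 130 eggs of transgenic C. elegans CL4176 (muscle myo-3p::Aβ(1–42)) were grown at 16 °C on NGM plates with E. coli OP50. Plates were pretreated with 40 µL of a 6.27 mM compound solution; nematode growth medium served as buffer control. Temperature was raised to 25 °C at L4. Unparalysed worms (~100–130 per condition) were counted every 2 h. Five trials.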

Calls of active or inactive are those of the source. The calls are words filed in the database; no cut-off is given here.

T1 sequence (P05067 whole entry): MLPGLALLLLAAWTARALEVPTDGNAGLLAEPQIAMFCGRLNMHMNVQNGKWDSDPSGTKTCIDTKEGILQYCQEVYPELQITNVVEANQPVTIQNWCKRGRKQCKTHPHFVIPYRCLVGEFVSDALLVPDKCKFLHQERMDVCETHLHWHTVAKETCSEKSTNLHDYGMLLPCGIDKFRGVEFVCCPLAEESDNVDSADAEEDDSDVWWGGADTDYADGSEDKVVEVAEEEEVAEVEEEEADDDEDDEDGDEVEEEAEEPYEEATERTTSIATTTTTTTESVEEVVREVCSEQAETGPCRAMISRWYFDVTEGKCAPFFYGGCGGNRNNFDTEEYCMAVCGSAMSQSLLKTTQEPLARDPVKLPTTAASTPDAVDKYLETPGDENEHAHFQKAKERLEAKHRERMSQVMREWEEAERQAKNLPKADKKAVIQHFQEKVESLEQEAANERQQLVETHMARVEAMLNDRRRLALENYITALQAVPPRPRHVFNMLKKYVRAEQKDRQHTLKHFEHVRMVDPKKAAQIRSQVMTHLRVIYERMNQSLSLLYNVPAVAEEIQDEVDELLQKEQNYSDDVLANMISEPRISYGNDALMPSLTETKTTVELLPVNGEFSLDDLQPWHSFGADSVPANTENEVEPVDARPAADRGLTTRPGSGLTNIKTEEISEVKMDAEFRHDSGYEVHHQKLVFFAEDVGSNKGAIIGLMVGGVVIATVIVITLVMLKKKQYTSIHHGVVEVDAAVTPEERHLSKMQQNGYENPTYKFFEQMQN

As for `O=C(/C=C/c1ccc(O)c(O)c1)NCCCCc1cn(Cc2ccc(-c3ccc(Cn4cc(CCCCNC(=O)/C=C/c5ccc(O)c(O)c5)nn4)cc3)cc2)nn1`, in assay [1], the Activity was found to be 61.8%.

For the molecule `O=C(/C=C/c1ccc(O)c(O)c1)O[C@H](Cc1ccc(O)c(O)c1)C(=O)O`, the Activity in assay [1] is 79.1%.

In the case of `C#CCNC(=O)/C=C/c1ccc(O)c(O)c1`, the Activity in [1] stood at 79.4%.

For `O=C(/C=C/c1ccc(O)c(O)c1)NCc1cn(Cc2ccc(Cn3cc(CNC(=O)/C=C/c4ccc(O)c(O)c4)nn3)cc2)nn1`, the Activity in [1] came out at 76.5%.

Consider `COc1cc(/C=C/C(=O)CC(=O)/C=C/c2ccc(O)c(OC)c2)ccc1O` [CURCUMIN], for which, in [2], the inhibition entry is “Dose-dependent effect”. Besides, the inhibition entry in assay [3] is “Active”. In addition, in the assay on SH-SY5Y [4], the outcome was inactive. Also, the Activity was 20% in the assay with SH-SY5Y [5] and “Dose-dependent effect” with SH-SY5Y [6]. Moreover, the MST with Caenorhabditis elegans [7] worked out at 25.7 h.

In the case of `O=C(/C=C/c1ccc(O)c(O)c1)NCCOCCOCCOCCOCCNC(=O)/C=C/c1ccc(O)c(O)c1`, in [1], the Activity turned out to be 61.8%. For the same molecule, in [3], the inhibition entry is “inactive”.

Regarding `C#CCCCCNC(=O)/C=C/c1ccc(O)c(O)c1`, the Activity in assay [1] amounted to 67.6%.

A word on the IC50: it is the concentration that inhibits the measured activity by half. In the case of `O=C(/C=C/c1ccc(O)c(O)c1)NCCCNC(=O)/C=C/c1ccc(O)c(O)c1`, the Activity in assay [1] was 52.9%; in [9] it was 60%; in [10], 8%; in [11], 1%; in [12], “Dose-dependent effect”; with SH-SY5Y [4], 19%. Besides, the Activity in the assay with SH-SY5Y [5] was 34%; in the assay on SH-SY5Y [6], “Dose-dependent effect”; in the assay with SH-SY5Y [17], 12%; in the assay with SH-SY5Y [18], 9%. For the same molecule, the 50% inhibitory concentration (IC50) turned out to be 4.9 µM in assay [2] and 4.2 µM in [12]. The inhibition result in assay [2] was “Dose-dependent effect”. Besides, the inhibition entry in assay [3] and in [8] was “Active” throughout. Further, the outcome (in assay [13]; in assay [15]; in the assay on SH-SY5Y [19]) was inactive. The result in assay [14] and in assay [16] was Active. Moreover, in the assay on Caenorhabditis elegans [20], the “fold change (FC)” value was 2.5. Besides, in the assay on Caenorhabditis elegans [7], the MST was 27.3 h.

In the case of `C#CCCCNC(=O)/C=C/c1ccc(O)c(O)c1`, the Activity in assay [1] worked out at 135%.

As for `O=C(/C=C/c1ccc(O)c(O)c1)CC(=O)/C=C/c1ccc(O)c(O)c1`, the Activity in assay [1] is 11.5%.

Turning to `O=C(/C=C/c1ccc(O)c(O)c1)NCCOCCOCCNC(=O)/C=C/c1ccc(O)c(O)c1`, the Activity in assay [1] is 64.7%. The inhibition entry in assay [3] is “inactive”.

Regarding `O=C(/C=C/c1ccc(O)c(O)c1)O[C@H](Cc1ccc(O)c(O)c1)C(=O)NCc1cn(Cc2ccc(-c3ccc(Cn4cc(CNC(=O)[C@@H](Cc5ccc(O)c(O)c5)OC(=O)/C=C/c5ccc(O)c(O)c5)nn4)cc3)cc2)nn1`, the Activity in assay [1] came to 65.1%.

In the case of `C#CCNC(=O)[C@@H](Cc1ccc(O)c(O)c1)OC(=O)/C=C/c1ccc(O)c(O)c1`, in assay [1], the Activity amounted to 107%.

`O=C(O)/C=C/c1ccc(O)c(O)c1` [CAFFEIC ACID]: the Activity in assay [1] was 91.2%; with SH-SY5Y [4] it was 5%; in the assay with SH-SY5Y [5] it was 20%; in the assay on SH-SY5Y [6] it was “Dose-dependent effect”. In addition, the midpoint of inhibition in assay [2], the IC50, lay at 15.6 µM. Also, the inhibition result in assay [2] is “Dose-dependent effect”. For the same molecule, in assay [3], the inhibition entry is “Active”. In addition, the MST with Caenorhabditis elegans [7] came to 26.3 h.

With `O=C(/C=C/c1ccc(O)c(O)c1)NCCCc1cn(Cc2ccc(-c3ccc(Cn4cc(CCCNC(=O)/C=C/c5ccc(O)c(O)c5)nn4)cc3)cc2)nn1`, the Activity in assay [1] came out at 112%.

With `O=C(/C=C/c1ccc(O)c(O)c1)NCc1cn(Cc2ccc(-c3ccc(Cn4cc(CNC(=O)/C=C/c5ccc(O)c(O)c5)nn4)cc3)cc2)nn1`, the Activity in assay [1] amounted to 88.2%.

As to `O=C(/C=C/c1ccc(O)c(O)c1)NCCOCCOCCOCCOCCOCCNC(=O)/C=C/c1ccc(O)c(O)c1`, in assay [1], the Activity was 67.6%. Further, in assay [3], the inhibition result is “inactive”.

Regarding `O=C(/C=C/c1ccc(O)c(O)c1)NCCOCCOCCOCCNC(=O)/C=C/c1ccc(O)c(O)c1`, the Activity in assay [1] was found to be 79.4%. Also, the inhibition result in assay [3] is “inactive”.
